Measurements reported in ChEMBL document CHEMBL5247671, “Design and Synthesis of Pyrazole-Based Macrocyclic Kinase Inhibitors Targeting BMPR2” (ACS Med Chem Lett, 2023).
pIC50: −log10 of the molar value.

How the values were obtained:
[1] = target: Glycogen synthase kinase-3 alpha (Homo sapiens, UniProt P49840); assay: Inhibition of N-terminal NanoLuc-fused full length GSK3A (unknown origin) transfected in HEK293T cells incubated for 2 hrs in presence of tracer K8 by NanoBRET assay; assay type: cell-based
Glycogen synthase kinase-3 alpha, sequence (P49840 whole entry, the tested form may be a part): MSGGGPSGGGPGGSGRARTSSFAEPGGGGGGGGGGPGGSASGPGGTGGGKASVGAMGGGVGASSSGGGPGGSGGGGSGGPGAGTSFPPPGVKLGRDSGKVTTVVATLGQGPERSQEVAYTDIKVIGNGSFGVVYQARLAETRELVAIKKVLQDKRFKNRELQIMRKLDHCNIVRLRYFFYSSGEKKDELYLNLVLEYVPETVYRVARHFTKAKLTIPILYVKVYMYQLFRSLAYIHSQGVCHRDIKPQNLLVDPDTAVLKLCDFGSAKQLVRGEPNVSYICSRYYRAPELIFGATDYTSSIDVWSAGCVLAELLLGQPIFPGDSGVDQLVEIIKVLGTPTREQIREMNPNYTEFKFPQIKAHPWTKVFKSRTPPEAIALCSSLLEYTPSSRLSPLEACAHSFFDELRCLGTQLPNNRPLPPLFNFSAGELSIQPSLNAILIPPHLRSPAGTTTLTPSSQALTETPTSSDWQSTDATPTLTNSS
How it was run: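 Cellular target engagement by NanoBRET in intact cells expressing NanoLuc-fused GSK3A or GSK3B, with EC50 values derived from tracer displacement.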

[2] = target: T1, Bone morphogenetic protein receptor type-2 (Homo sapiens) (UniProt Q13873); assay: Inhibition of recombinant BMPR2 (unknown origin) at 10 uM by DSF assay relative to […]
T1 sequence (whole entry): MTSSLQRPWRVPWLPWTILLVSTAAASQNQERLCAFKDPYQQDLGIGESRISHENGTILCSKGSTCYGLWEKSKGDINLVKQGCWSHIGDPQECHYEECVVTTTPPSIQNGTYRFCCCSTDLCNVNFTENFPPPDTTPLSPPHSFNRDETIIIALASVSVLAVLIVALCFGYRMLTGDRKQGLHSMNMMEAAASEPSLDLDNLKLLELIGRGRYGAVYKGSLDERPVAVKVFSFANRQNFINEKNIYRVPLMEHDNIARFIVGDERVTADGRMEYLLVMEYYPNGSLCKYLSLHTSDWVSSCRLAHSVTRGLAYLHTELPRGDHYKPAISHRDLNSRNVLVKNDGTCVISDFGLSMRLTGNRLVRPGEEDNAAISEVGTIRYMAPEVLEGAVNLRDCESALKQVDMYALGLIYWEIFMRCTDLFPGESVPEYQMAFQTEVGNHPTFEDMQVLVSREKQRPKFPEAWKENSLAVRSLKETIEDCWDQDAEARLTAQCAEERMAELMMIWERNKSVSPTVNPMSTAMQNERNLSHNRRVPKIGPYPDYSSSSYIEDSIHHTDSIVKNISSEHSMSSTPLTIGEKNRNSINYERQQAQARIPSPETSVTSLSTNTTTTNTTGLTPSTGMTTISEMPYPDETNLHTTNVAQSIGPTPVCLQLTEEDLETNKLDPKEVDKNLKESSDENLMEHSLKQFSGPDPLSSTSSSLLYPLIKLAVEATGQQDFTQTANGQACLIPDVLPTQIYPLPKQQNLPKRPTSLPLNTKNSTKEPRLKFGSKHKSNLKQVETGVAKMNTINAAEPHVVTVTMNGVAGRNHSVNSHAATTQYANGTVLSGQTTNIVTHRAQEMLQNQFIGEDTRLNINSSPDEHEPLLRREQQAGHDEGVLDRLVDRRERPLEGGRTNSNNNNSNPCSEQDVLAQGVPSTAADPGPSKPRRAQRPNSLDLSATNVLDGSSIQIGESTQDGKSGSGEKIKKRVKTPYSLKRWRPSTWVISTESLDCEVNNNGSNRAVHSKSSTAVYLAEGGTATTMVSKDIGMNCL

[3] = target: T2, MAP/microtubule affinity-regulating kinase 4 (Homo sapiens) (UniProt Q96L34); assay: Binding affinity to recombinant MARK4 (unknown origin) assessed as change in melting temperature at 10 uM by DSF assay
T2 sequence (whole entry): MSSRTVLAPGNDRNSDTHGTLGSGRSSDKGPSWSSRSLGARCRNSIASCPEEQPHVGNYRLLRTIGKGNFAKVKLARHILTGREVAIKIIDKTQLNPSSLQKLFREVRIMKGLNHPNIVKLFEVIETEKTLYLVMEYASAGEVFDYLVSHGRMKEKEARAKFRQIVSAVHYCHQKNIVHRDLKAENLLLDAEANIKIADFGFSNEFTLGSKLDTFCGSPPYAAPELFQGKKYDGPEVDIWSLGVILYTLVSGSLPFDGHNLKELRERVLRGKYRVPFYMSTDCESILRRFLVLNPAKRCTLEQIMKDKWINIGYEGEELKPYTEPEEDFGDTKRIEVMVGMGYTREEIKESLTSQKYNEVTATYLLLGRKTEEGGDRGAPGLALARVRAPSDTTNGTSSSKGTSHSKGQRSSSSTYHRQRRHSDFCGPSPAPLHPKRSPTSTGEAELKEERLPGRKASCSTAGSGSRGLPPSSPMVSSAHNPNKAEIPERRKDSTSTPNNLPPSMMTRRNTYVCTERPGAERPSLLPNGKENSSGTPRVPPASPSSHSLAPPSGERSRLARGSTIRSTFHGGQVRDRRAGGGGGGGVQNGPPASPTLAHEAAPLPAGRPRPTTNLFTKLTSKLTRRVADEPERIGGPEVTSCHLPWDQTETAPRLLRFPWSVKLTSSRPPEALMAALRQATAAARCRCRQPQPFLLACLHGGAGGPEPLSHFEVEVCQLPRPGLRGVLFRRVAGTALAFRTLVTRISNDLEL
How it was run: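 Differential scanning fluorimetry on an in-house panel of 90 recombinant kinases. Stabilization is read as the shift in melting temperature (ΔTm) relative to ligand-free protein. Staurosporine served as the positive control, and binding was also compared against its ΔTm.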

[4] = system: T3, Receptor-type tyrosine-protein kinase FLT3 (Homo sapiens), P36888 [D835V]; assay: Inhibition of FLT3 D835V mutant (unknown origin) at 1 uM by Kinomescan assay relative to staurosporine
T3 sequence (whole entry): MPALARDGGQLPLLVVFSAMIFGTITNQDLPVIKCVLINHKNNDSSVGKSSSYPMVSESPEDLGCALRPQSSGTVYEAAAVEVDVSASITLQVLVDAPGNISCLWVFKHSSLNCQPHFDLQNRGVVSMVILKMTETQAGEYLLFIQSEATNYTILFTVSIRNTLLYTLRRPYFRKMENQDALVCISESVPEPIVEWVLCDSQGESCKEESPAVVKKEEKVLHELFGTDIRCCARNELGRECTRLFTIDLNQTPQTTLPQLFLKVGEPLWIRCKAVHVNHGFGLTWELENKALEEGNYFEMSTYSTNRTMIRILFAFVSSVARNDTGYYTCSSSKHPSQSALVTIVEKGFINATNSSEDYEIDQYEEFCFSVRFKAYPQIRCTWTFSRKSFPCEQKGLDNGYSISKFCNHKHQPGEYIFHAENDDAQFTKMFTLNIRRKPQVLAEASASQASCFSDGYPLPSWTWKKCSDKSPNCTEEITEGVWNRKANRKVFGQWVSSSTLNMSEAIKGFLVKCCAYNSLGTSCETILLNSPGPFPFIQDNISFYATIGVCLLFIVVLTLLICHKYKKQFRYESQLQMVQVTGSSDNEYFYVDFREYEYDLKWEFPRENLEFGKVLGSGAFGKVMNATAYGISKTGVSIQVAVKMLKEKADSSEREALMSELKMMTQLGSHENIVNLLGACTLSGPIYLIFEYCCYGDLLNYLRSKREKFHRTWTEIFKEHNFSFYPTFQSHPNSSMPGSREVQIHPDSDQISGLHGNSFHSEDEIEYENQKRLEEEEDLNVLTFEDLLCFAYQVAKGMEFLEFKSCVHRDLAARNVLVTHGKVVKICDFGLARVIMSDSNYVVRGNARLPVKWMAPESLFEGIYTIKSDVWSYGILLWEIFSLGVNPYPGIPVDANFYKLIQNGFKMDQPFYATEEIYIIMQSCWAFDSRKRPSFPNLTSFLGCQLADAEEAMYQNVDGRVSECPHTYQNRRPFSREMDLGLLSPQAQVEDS

For `O=C1NCCc2ccc(cc2)Nc2nccc(n2)Nc2cc1[nH]n2`, the pIC50 [1] was 4.96, the inhibition [2] was 103% and the ΔTm [3] was 3.8 °C. It also gave an inhibition [4] of 4.5%.
